# A selection: hits, their analogues and other compounds. The true share with any hit is near 2.9%.
# Beta2AR agonist = agonists of human beta-2 adrenergic receptor inducing internalization. P07550. Am2.2-beta2AR cells, FAP receptor internalization, flow cytometry. response, % (test concentration not listed). actives 0.43% (n = 340,000). AID 504454;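 active means response above a set limit, near 3 SD of response in nonfluorescent compounds, cut at about 42% in these data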
# Target sequence (P07550 whole entry, looked up): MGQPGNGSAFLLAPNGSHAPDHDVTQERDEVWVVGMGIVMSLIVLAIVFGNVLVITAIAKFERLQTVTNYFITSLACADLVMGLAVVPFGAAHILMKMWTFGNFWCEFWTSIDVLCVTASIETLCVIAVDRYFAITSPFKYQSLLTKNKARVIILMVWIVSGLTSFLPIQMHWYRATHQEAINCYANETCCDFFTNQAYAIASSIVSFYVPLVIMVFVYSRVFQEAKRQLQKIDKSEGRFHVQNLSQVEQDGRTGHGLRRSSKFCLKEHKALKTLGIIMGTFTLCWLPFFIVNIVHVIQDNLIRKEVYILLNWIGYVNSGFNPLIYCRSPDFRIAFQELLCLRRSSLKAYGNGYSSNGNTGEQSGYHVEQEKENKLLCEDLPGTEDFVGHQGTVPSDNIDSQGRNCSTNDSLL
# MEKK2wt PB1 HTS = raises or lowers MEK5 binding to wildtype human MEKK2 PB1 domain | Q9Y2U5 | bead flow cytometry, Alexa488-MEK5 binding to MEKK2 WT; actives lie on both sides | binding response (% of control), % at 10 µM | actives 1.1% (n = 290,000) | AID 1531; in the data active means binding response below about 67% or above about 130%
# MEKK2 mut-MEK5 = signal of MEK5 binding to mutant human MEKK2 PB1 domain | bead flow cytometry, Alexa488-MEK5 binding to MEKK2 mutant | AID 1530 | percent response, % at 10 µM | actives 0.35% (n = 290,000); in the data active means percent response above about 24%, passing the limit was not always enough
# ATG4B inhibitor = ATG4B (human) cysteine protease inhibition; ATG4B cleavage of LC3-PLA2, NBD-HPC fluorescence, 1 h; actives 0.51% (n = 340,000); AID 504462; inhibition, % at 8.33 µM; Q9Y4P1; in the data active means inhibition above about 40%
# MEKK3 PB1 HTS = MEKK3-MEK5 PB1 interaction, increase or decrease; bead-based flow cytometry, Alexa488-MEK5 binding to MEKK3; actives lie on both sides; 0 = blocked by unlabeled MEK5, 100 = vehicle; binding response (% of control), % at 10 µM; Q99759; actives 1.4% (n = 290,000); AID 1529;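 active means binding response more than 3 SD above or below the average of its plate-row segment, actives on both sides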;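 further: Alexa488 bead fluorescence after subtracting the streptavidin-only scavenger bead signal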
# Dynein cargo inh = dynein cargo transport inhibition. AID 1381. z-score, hits read low. 3617.4 mouse cells, GR-EGFP nuclear translocation imaging; test concentration mostly 20 µM; stimulated with dexamethasone, 1 µM; stronger effect = lower value. actives 0.47% (n = 220,000);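 active means plate z-score of nuclear minus cytoplasmic receptor signal below a set negative limit, without overly bright fluorescence or cell loss, cut at about -3.5 in these data, passing the limit was not always enough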;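 further: z-score of nuclear minus cytoplasmic ring GR-EGFP intensity difference per well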
#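 Medium: Induction medium lacking tetracycline, stripped serum | Probe or stimulus: 1.0 µM final dexamethasone stimulus | Schedule: 48 h induction, then 1 h compound, then 30 min agonist, 37 °C | Signal: Automated 10x imaging of fixed Hoechst-stained cells | Evaluation: Per-cell GR-EGFP intensity, nucleus versus surrounding cytoplasmic ring, well-averaged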
# MEKK2wt confirm = raises or lowers MEK5 binding to wildtype human MEKK2, retest; bead flow cytometry, Alexa488-MEK5 binding to MEKK2 WT; actives lie on both sides; actives 2.4% (n = 5,900); shares compounds with MEKK3 PB1 HTS; AID 1892; binding response (% of control), % at 10 µM; in the data active means binding response below about 16% or above about 210%; inactive means in between
# MEKK2mut-MEK5 = signal of MEK5 binding to mutant human MEKK2, retest; shares compounds with MEKK3 PB1 HTS; AID 1893; percent response, % at 10 µM; bead flow cytometry, Alexa488-MEK5 binding to MEKK2 mutant; actives 2% (n = 5,900); in the data active means percent response mostly above about 71%, no sharp cut-off; inactive means mostly below about 38%;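 further: higher means compound restores mutant binding toward wildtype level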
# MEKK3 confirm = MEKK3-MEK5 PB1 inhibition, single concentration confirmation; shares compounds with MEKK3 PB1 HTS; bead flow cytometry, Alexa488-MEK5 binding to MEKK3; stronger effect = lower value; binding response (% of control), % at 10 µM; actives 1.8% (n = 5,900); AID 1894;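 active means binding response below 72% of control, or above a set upper limit, though filed actives all read lower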;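 further: 100% = DMSO only wells and 0% = binding blocked by excess unlabeled MEK5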
# Numbers without * were called inactive; . = not tested or not shown; [ ] = another dose, or the depositor's remark.
SMILES,Beta2AR agonist,MEKK2wt PB1 HTS,MEKK2 mut-MEK5,ATG4B inhibitor,MEKK3 PB1 HTS,Dynein cargo inh,MEKK2wt confirm,MEKK2mut-MEK5,MEKK3 confirm
CCN1C(=O)c2cccc3c(S(=O)(=O)Nc4ncccc4C)ccc1c23,-14,85,-10,-25,82*[inhibitor],0.047,105,3,105
Cc1cccc(C(=O)OCc2cnc(Cl)s2)c1,-24,25*[inhibitor],-17,-12,15*[inhibitor],-0.16,104,4,101
O=C(c1cc([N+](=O)[O-])ccc1Cl)N1CCN(Cc2ccc3c(c2)OCO3)CC1,-4,97,-3,0,102,1.3,.,.,.
Cc1cccc(C(=O)Nc2ccc(S(=O)(=O)N3CCOCC3)cc2C)c1,0,107,4,-1,105,.,.,.,.
Cc1nc2ccccc2nc1OCc1cccc(Cl)c1,-4,102,-1,25,128*,1.1,104,5,106
O=C1C(Cl)=C(N2CCCCCC2)C(=O)N1c1ccc(Cl)cc1,21,104,1,-1,103,.,.,.,.
CCCSc1nc(N)cc(=O)[nH]1,-88,46*[inhibitor],-18,2,35*[inhibitor],-0.41,94,-6,95
CC(=O)c1oc2ccccc2c1NC(=O)CN1CCCCC1,2,3.0*[inhibitor],-2,5,4.0*[inhibitor],0.79,105,6,105
Cc1ccc(S(=O)(=O)N2CCCc3cc(NC(=O)c4c(F)cccc4F)ccc32)cc1,8,92,-4,29,103,.,.,.,.
Cc1ccc(CNCC(=O)Nc2ccc(C)cc2Br)cc1,-7,101,-3,-11,100,0.56,.,.,.
C#CCOCCOCCOCCNc1nc(N2CCN(C(=O)[C@H](Cc3ccc(O)cc3)n3cc([C@@H](N)CC(C)C)nn3)CC2)nc(N2CCN(C(=O)[C@H](Cc3cc4ccccc4[nH]3)n3cc([C@@H](N)CC(C)C)nn3)CC2)n1,.,230*,99*,-12,114,-0.5,245*,93*,112
COCCNC(=O)Cn1c(=O)n(Cc2ccc(C(=O)NCCc3ccc(OC)c(OC)c3)cc2)c(=O)c2ccccc21,2,45*[inhibitor],-18,-5,37*[inhibitor],3.7,102,4,103
O=C(Nc1cccc(-c2csc(Nc3ccc(Cl)cc3)n2)c1)c1cccc(C(F)(F)F)c1,11,96,9,7,123*,-0.52,117,0,106
COc1ccc(Cn2c(SCc3ccccc3C)nc3cc(OC)c(OC)cc3c2=N)cc1,34,278*,96*,.,118,0.039,252*,79*,113
COCCOC(=O)c1c(C)oc2ccc(NS(=O)(=O)c3ccc(C)cc3)cc12,0,119,29,-10,135*,2.1,102,4,105
O=C(Nc1c2c(nn1-c1ccc(F)cc1)CS(=O)(=O)C2)c1ccc(S(=O)(=O)N2CCOCC2)cc1,-10,99,-3,5,99,-0.6,.,.,.
CC(C)(C)OC(=O)NCCCC1=CC2=CC(=O)C(C)(OC(=O)c3ccc(Cl)nc3)C(=O)C2=CO1 (stereo unspecified),.,92,1,.,97,.,.,.,.
Cc1ccc(C2=NN(CC(=O)NCc3cccnc3)C(=O)CC2)cc1,.,110,1,.,140*,0.18,104,8,105
O=S(=O)(NC1CCCC1)c1ccc(S(=O)(=O)N(Cc2cccs2)CC2CCCO2)cc1 (stereo unspecified),6,-2.0*[inhibitor],-31,3,1.0*[inhibitor],-0.76,102,4,105
COC(=O)c1cc(-c2ccc(Cl)cc2Cl)n[nH]1,1,96,-6,1,106,-0.54,.,.,.
CCCCN(C)CCNC(=O)C(=O)c1c(C)[nH]c2ccccc12,1,84,-4,-3,75*[inhibitor],0.26,99,-4,101
O=C(Nc1ccn(-c2ccccc2)n1)c1ccccc1Br,0,92,1,-1,103,-0.43,.,.,.
CCCCNCC(=O)Nc1ccc(NC(=O)CNCCCC)cc1,1,144*,27*,2,113,-0.18,124,12,100
CC1=CC(C)(C)N2C(=O)C3(N=C(N)NC(Nc4ccccc4)=N3)c3cc(C)cc1c32 (stereo unspecified),9,154*,33*,19,121,0.98,137,14,102
CCOC(=O)C(=O)/C(C#N)=C/Nc1ccccc1,1,103,13,-1,99,-0.11,.,.,.
SMILES,Beta2AR agonist,MEKK2wt PB1 HTS,MEKK2 mut-MEK5,ATG4B inhibitor,MEKK3 PB1 HTS,Dynein cargo inh,MEKK2wt confirm,MEKK2mut-MEK5,MEKK3 confirm
CCOc1ccc(CCNC(=O)c2ccc(=O)[nH]c2)cc1OCC,0,90,-4,3,96,.,.,.,.
CCOC(=O)c1sc(NC(=O)c2cc3n(n2)C(C(F)(F)F)CC(c2ccccc2)N3)c(C(=O)OCC)c1C (stereo unspecified),0,84,-14,12,81*[inhibitor],-0.37,102,-3,99
CCN(CC)S(=O)(=O)c1ccc(N2CCOCC2)c(NC(=O)c2cccc3ccccc23)c1,11,101,-1,-9,91,0.45,.,.,.
CCS(=O)(=O)N1CCN(c2ccc(S(=O)(=O)N3CCOCC3)cc2)CC1,3,50,-15,14,48*[inhibitor],0.82,101,0,103
COc1cccc(NC(=O)CN(C)C(=O)CCCNC(=O)c2ccc(Cl)cc2)c1,2,.,.,-17,.,.,.,.,.
CC(C)C(=O)Nc1nnc(SCC(=O)NC2CC2)s1,-7,11*[inhibitor],-15,2,7.0*[inhibitor],-0.37,100,-4,101
O=C(NCc1nc2ncc(Br)cc2[nH]1)c1ccccc1,5,0.0*[inhibitor],-15,-5,0.0*[inhibitor],0.37,90,-4,95
O=C(Cc1ccc(Br)cc1)N/N=C/c1cccnc1,-11,99,6,-14,100,.,.,.,.
COc1cc(OC)c2cc(C(=O)N/N=C/c3ccccc3O)[nH]c2c1,-5,99,7,4,102,.,.,.,.
COc1ccc(C2=NN(C(=O)CSc3ncccn3)C(c3ccc(C)cc3)C2)cc1 (stereo unspecified),-5,89,3,-7,101,-0.37,.,.,.
